Two proteins from ChEMBL document CHEMBL1828615, “Synthesis of a series of 3,4-methanoarginines as side-chain conformationally restricted analogues of arginine” (Bioorg Med Chem, 2011) can be followed below.

Substrate in data set [1]: N=C(N)NC[C@H]1C[C@H]1[C@H](N)C(=O)O
The data set can be described thus: (§1) Ratio of Kcat to Km for bovine eNOS by Michaelis-Menten equation analysis. Conditions: Bos taurus. The essentials: (§2)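 Bovine eNOS run as a hemoglobin capture assay at 30 °C. The mix held varied substrate concentrations, 1.0 mM CaCl₂, 600 unit/mL calmodulin, NADPH, 0.125 mg/mL ferrous hemoglobin-A₀ and H₄B in 100 mM HEPES (pH 7.5). Enzyme addition started the reaction, and NO-driven hemoglobin oxidation was followed at 401 nm. Km and kcat came from a nonlinear Michaelis–Menten fit of activity versus substrate concentration.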

Substrate in data set [2]: N=C(N)NCCC[C@H](N)C(=O)O
Described as §1. Conditions: Bos taurus. The procedure, abridged:
as §2

Substrate in data set [3]: N=C(N)NC[C@H]1C[C@@H]1[C@H](N)C(=O)O
Described as §1. The following applies: Bos taurus. The procedure, abridged:
as §2

Substrate in data set [4]: N=C(N)NC[C@H]1C[C@H]1[C@H](N)C(=O)O
The data set can be described thus: (§3) Activity of bovine eNOS by Michaelis-Menten equation analysis. Conditions: Bos taurus. The essentials: as §2

Substrate in data set [5]: N=C(N)NCCC[C@H](N)C(=O)O
The description is as §3. Conditions: Bos taurus. The procedure, abridged: as §2

Substrate in data set [6]: N=C(N)NC[C@H]1C[C@@H]1[C@H](N)C(=O)O
Described as §3. The following applies: Bos taurus. The essentials:
as §2

Substrate in data set [7]: N=C(N)NC[C@H]1C[C@H]1[C@H](N)C(=O)O
The data set can be described thus: (§4) Activity of mouse iNOS by Michaelis-Menten equation analysis. The procedure, abridged:
(§5)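 Murine iNOS kinetics used a hemoglobin capture assay at 30 °C, with no CaCl₂ or calmodulin. The mix held varied substrate concentrations, NADPH, 0.125 mg/mL ferrous hemoglobin-A₀ and H₄B in 100 mM HEPES (pH 7.5), and enzyme addition started it. Absorbance at 401 nm tracked NO-mediated hemoglobin oxidation. Km and kcat were obtained by nonlinear Michaelis–Menten regression of activity against substrate concentration.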

Substrate in data set [8]: N=C(N)NCCC[C@H](N)C(=O)O
The data set is described as §4. The procedure, abridged:
as §5

Substrate in data set [9]: N=C(N)NC[C@H]1C[C@@H]1[C@H](N)C(=O)O
The description is as §4. The essentials:
as §5

Substrate in data set [10]: N=C(N)NC[C@H]1C[C@H]1[C@H](N)C(=O)O
The data set is described as follows: (§6) Ratio of Kcat to Km for mouse iNOS by Michaelis-Menten equation analysis. The procedure, abridged:
as §5

Substrate in data set [11]: N=C(N)NCCC[C@H](N)C(=O)O
The description is as §6. The procedure, abridged:
as §5

Substrate in data set [12]: N=C(N)NC[C@H]1C[C@@H]1[C@H](N)C(=O)O
The description is as §6. The essentials:
as §5

B1: Nitric oxide synthase 3 (Bos taurus), P29473 (protein)
chain: MGNLKSVGQEPGPPCGLGLGLGLGLCGKQGPASPAPEPSRAPAPATPHAPDHSPAPNSPTLTRPPEGPKFPRVKNWELGSITYDTLCAQSQQDGPCTPRCCLGSLVLPRKLQTRPSPGPPPAEQLLSQARDFINQYYSSIKRSGSQAHEERLQEVEAEVASTGTYHLRESELVFGAKQAWRNAPRCVGRIQWGKLQVFDARDCSSAQEMFTYICNHIKYATNRGNLRSAITVFPQRAPGRGDFRIWNSQLVRYAGYRQQDGSVRGDPANVEITELCIQHGWTPGNGRFDVLPLLLQAPDEAPELFVLPPELVLEVPLEHPTLEWFAALGLRWYALPAVSNMLLEIGGLEFSAAPFSGWYMSTEIGTRNLCDPHRYNILEDVAVCMDLDTRTTSSLWKDKAAVEINLAVLHSFQLAKVTIVDHHAATVSFMKHLDNEQKARGGCPADWAWIVPPISGSLTPVFHQEMVNYILSPAFRYQPDPWKGSATKGAGITRKKTFKEVANAVKISASLMGTLMAKRVKATILYASETGRAQSYAQQLGRLFRKAFDPRVLCMDEYDVVSLEHEALVLVVTSTFGNGDPPENGESFAAALMEMSGPYNSSPRPEQHKSYKIRFNSVSCSDPLVSSWRRKRKESSNTDSAGALGTLRFCVFGLGSRAYPHFCAFARAVDTRLEELGGERLLQLGQGDELCGQEEAFRGWAKAAFQASCETFCVGEEAKAAAQDIFSPKRSWKRQRYRLSTQAEGLQLLPGLIHVHRRKMFQATVLSVENLQSSKSTRATILVRLDTAGQEGLQYQPGDHIGICPPNRPGLVEALLSRVEDPPPPTESVAVEQLEKGSPGGPPPSWVRDPRLPPCTLRQALTFFLDITSPPSPRLLRLLSTLAEEPSEQQELETLSQDPRRYEEWKWFRCPTLLEVLEQFPSVALPAPLLLTQLPLLQPRYYSVSSAPNAHPGEVHLTVAVLAYRTQDGLGPLHYGVCSTWLSQLKTGDPVPCFIRGAPSFRLPPDPYVPCILVGPGTGIAPFRGFWQERLHDIESKGLQPAPMTLVFGCRCSQLDHLYRDEVQDAQERGVFGRVLTAFSREPDSPKTYVQDILRTELAAEVHRVLCLERGHMFVCGDVTMATSVLQTVQRILATEGDMELDEAGDVIGVLRDQQRYHEDIFGLTLRTQEVTSRIRTQSFSLQERHLRGAVPWAFDPPGPDTPGP
Turning to B1, the figures for the kcat/Km in data set [1], in data set [2] and in data set [3] were 920 M⁻¹ s⁻¹, 73000 M⁻¹ s⁻¹ and 42000 M⁻¹ s⁻¹, respectively. Moreover, the Km in data set [4] is 163 µM; in data set [5], 1.1 µM; in data set [6] it was 3.6 µM.

B2: Nitric oxide synthase, inducible (Mus musculus), P29477 (protein)
chain: MACPWKFLFKVKSYQSDLKEEKDINNNVKKTPCAVLSPTIQDDPKSHQNGSPQLLTGTAQNVPESLDKLHVTSTRPQYVRIKNWGSGEILHDTLHHKATSDFTCKSKSCLGSIMNPKSLTRGPRDKPTPLEELLPHAIEFINQYYGSFKEAKIEEHLARLEAVTKEIETTGTYQLTLDELIFATKMAWRNAPRCIGRIQWSNLQVFDARNCSTAQEMFQHICRHILYATNNGNIRSAITVFPQRSDGKHDFRLWNSQLIRYAGYQMPDGTIRGDAATLEFTQLCIDLGWKPRYGRFDVLPLVLQADGQDPEVFEIPPDLVLEVTMEHPKYEWFQELGLKWYALPAVANMLLEVGGLEFPACPFNGWYMGTEIGVRDFCDTQRYNILEEVGRRMGLETHTLASLWKDRAVTEINVAVLHSFQKQNVTIMDHHTASESFMKHMQNEYRARGGCPADWIWLVPPVSGSITPVFHQEMLNYVLSPFYYYQIEPWKTHIWQNEKLRPRRREIRFRVLVKVVFFASMLMRKVMASRVRATVLFATETGKSEALARDLATLFSYAFNTKVVCMDQYKASTLEEEQLLLVVTSTFGNGDCPSNGQTLKKSLFMLRELNHTFRYAVFGLGSSMYPQFCAFAHDIDQKLSHLGASQLAPTGEGDELSGQEDAFRSWAVQTFRAACETFDVRSKHHIQIPKRFTSNATWEPQQYRLIQSPEPLDLNRALSSIHAKNVFTMRLKSQQNLQSEKSSRTTLLVQLTFEGSRGPSYLPGEHLGIFPGNQTALVQGILERVVDCPTPHQTVCLEVLDESGSYWVKDKRLPPCSLSQALTYFLDITTPPTQLQLHKLARFATDETDRQRLEALCQPSEYNDWKFSNNPTFLEVLEEFPSLHVPAAFLLSQLPILKPRYYSISSSQDHTPSEVHLTVAVVTYRTRDGQGPLHHGVCSTWIRNLKPQDPVPCFVRSVSGFQLPEDPSQPCILIGPGTGIAPFRSFWQQRLHDSQHKGLKGGRMSLVFGCRHPEEDHLYQEEMQEMVRKRVLFQVHTGYSRLPGKPKVYVQDILQKQLANEVLSVLHGEQGHLYICGDVRMARDVATTLKKLVATKLNLSEEQVEDYFFQLKSQKRYHEDIFGAVFSYGAKKGSALEEPKATRL
Take B2: the Km in data set [7] is 582 µM; in [8], 9.5 µM; in data set [9], 20 µM. The kcat/Km in data set [10] was 3000 M⁻¹ s⁻¹; in [11], 110000 M⁻¹ s⁻¹; in data set [12] it was 99000 M⁻¹ s⁻¹.

The term kcat/Km denotes the turnover number divided by the Michaelis constant. For orientation: Km means the concentration of substrate that gives half-maximal velocity.
